Measurements taken from ChEMBL document CHEMBL1136720, “Orally active, antimalarial, anticancer, artemisinin-derived trioxane dimers with high stability and efficacy” (J Med Chem, 2003).

How the values were obtained:
Plasmodium falciparum = test: In vitro antimalarial activity against chloroquine-sensitive Plasmodium falciparum NF 54; type: functional, organism-based
How it was run: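 In vitro test run in quadruplicate for each set, with the value taken from a fitted dose–response curve. Artemisinin was run as a concurrent control (n = 10).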

Mus musculus [1] = test: In vivo antimalarial activity in mice (Mus musculus) infected with Plasmodium berghei NY malaria parasite after intravenous administration for 4 days; type: functional; conditions: 96 h
How it was run: (§1)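 Mice infected with P. berghei NY were given drug intravenously or orally (per line) daily for 4 days, following a published protocol. The work was run as two separate groups of experiments, each with its own reference drugs.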

Mus musculus [2] = test: In vivo antimalarial activity in mice (Mus musculus) infected with Plasmodium berghei NY malaria parasite after oral administration for 4 days; type: functional; conditions: 96 h; how it was run: as §1
Mus musculus [3] = test: In vivo antimalarial activity in mice (Mus musculus) infected with Plasmodium berghei NY malaria parasite after intravenous administration determined as parasite suppression at 10 mg/kg; type: functional; how it was run: as §1
Mus musculus [4] = test: In vivo antimalarial activity in mice (Mus musculus) infected with Plasmodium berghei NY malaria parasite after oral administration determined as parasite suppression at 10 mg/kg; type: functional; how it was run: as §1
Mus musculus [5] = test: In vivo antimalarial activity in mice (Mus musculus) infected with Plasmodium berghei NY malaria parasite after intravenous administration for 4 days (Experiment 1); type: functional; conditions: 96 h; how it was run: as §1
Mus musculus [6] = test: In vivo antimalarial activity in mice (Mus musculus) infected with Plasmodium berghei NY malaria parasite after intravenous administration for 4 days (Experiment 2); type: functional; conditions: 96 h; how it was run: as §1
Mus musculus [7] = test: In vivo antimalarial activity in mice (Mus musculus) infected with Plasmodium berghei NY malaria parasite after intravenous administration determined as parasite suppression at 10 mg/kg (Experiment 1); type: functional; how it was run: as §1
Mus musculus [8] = test: In vivo antimalarial activity in mice (Mus musculus) infected with Plasmodium berghei NY malaria parasite after intravenous administration determined as parasite suppression at 10 mg/kg (Experiment 2); type: functional; how it was run: as §1
Mus musculus [9] = test: In vivo antimalarial activity in mice (Mus musculus) infected with Plasmodium berghei NY malaria parasite after oral administration for 4 days (Experiment 1); type: functional; conditions: 96 h
How it was run: (§2)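 P. berghei NY-infected mice given the compound orally once daily for 4 days, following a previously published protocol. Two separate groups of experiments were run, each with its own concurrent reference drugs.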

Mus musculus [10] = test: In vivo antimalarial activity in mice (Mus musculus) infected with Plasmodium berghei NY malaria parasite after oral administration for 4 days (Experiment 2); type: functional; conditions: 96 h; how it was run: as §2
Mus musculus [11] = test: In vivo antimalarial activity in mice (Mus musculus) infected with Plasmodium berghei NY malaria parasite after oral administration determined as parasite suppression at 10 mg/kg (Experiment 1); type: functional
How it was run: (§3)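 P. berghei NY-infected mice dosed orally at 10 mg/kg body weight, following a previously published protocol. Read-out is % suppression of parasite growth. Two separate groups of experiments were run, each with its own concurrent reference drugs.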

Mus musculus [12] = test: In vivo antimalarial activity in mice (Mus musculus) infected with Plasmodium berghei NY malaria parasite after oral administration determined as parasite suppression at 10 mg/kg (Experiment 2); type: functional; how it was run: as §3

C[C@@H]1CC[C@H]2[C@@H](C)C(CC(=O)CC3OC4O[C@]5(C)CC[C@H]6[C@H](C)CC[C@@H]([C@H]3C)C46OO5)OC3O[C@]4(C)CCC1C32OO4 (stereo partly specified)
IC50 (Plasmodium falciparum): 0.91 nM

C=C(CC1OC2O[C@]3(C)CCC4[C@H](C)CC[C@@H]([C@H]1C)C24OO3)CC1OC2O[C@]3(C)CC[C@H]4[C@H](C)CC[C@@H]([C@H]1C)C24OO3 (stereo partly specified)
IC50 (Plasmodium falciparum): 24 nM

C[C@@H]1CC[C@H]2[C@@H](C)C(CC3(CC4OC5O[C@]6(C)CC[C@H]7[C@H](C)CC[C@@H]([C@H]4C)C57OO6)CO3)OC3O[C@]4(C)CCC1C32OO4 (stereo partly specified)
IC50 (Plasmodium falciparum): 2.8 nM

C[C@H]1[C@@H](CC(O)(CO)C[C@H]2O[C@@H]3O[C@]4(C)CC[C@H]5[C@H](C)CC[C@@H]([C@H]2C)[C@@]35OO4)O[C@@H]2O[C@]3(C)CC[C@H]4[C@H](C)CC[C@@H]1[C@@]24OO3 (stereo partly specified)
IC50 (Plasmodium falciparum): 0.59 nM

C[C@@H]1CC[C@H]2[C@@H](C)C(CC(COC(=O)c3ccncc3)CC3OC4O[C@]5(C)CC[C@H]6[C@H](C)CC[C@@H]([C@H]3C)C46OO5)OC3O[C@]4(C)CCC1C32OO4 (stereo partly specified)
IC50 (Plasmodium falciparum): 1.7 nM

C[C@@H]1CC[C@H]2[C@@H](C)C(CC(COC(=O)CCC(=O)O)CC3OC4O[C@]5(C)CC[C@H]6[C@H](C)CC[C@@H]([C@H]3C)C46OO5)OC3O[C@]4(C)CCC1C32OO4 (stereo partly specified)
ED50 (Mus musculus [1]): 2.2 mg/kg/day
ED90 (Mus musculus [1]): 6.3 mg/kg/day
ED50 (Mus musculus [2]): 9 mg/kg/day
ED90 (Mus musculus [2]): 15 mg/kg/day
Parasite suppression (Mus musculus [3]): 81%
Parasite suppression (Mus musculus [4]): 79.2%
IC50 (Plasmodium falciparum): 2 nM

C[C@@H]1CC[C@H]2[C@@H](C)C(CC(O)(CC3OC4O[C@]5(C)CC[C@H]6[C@H](C)CC[C@@H]([C@H]3C)C46OO5)CS(=O)(=O)c3ccc(C(=O)O)cc3)OC3O[C@]4(C)CCC1C32OO4 (stereo partly specified)
ED50 (Mus musculus [1]): 2.7 mg/kg/day
ED90 (Mus musculus [1]): 10 mg/kg/day
ED50 (Mus musculus [2]): 7.5 mg/kg/day
ED90 (Mus musculus [2]): 35 mg/kg/day
Parasite suppression (Mus musculus [3]): 83.4%
Parasite suppression (Mus musculus [4]): 46.1%
IC50 (Plasmodium falciparum): 2.4 nM

C[C@@H]1CC[C@H]2[C@@H](C)C(CC(CO)CC3OC4O[C@]5(C)CC[C@H]6[C@H](C)CC[C@@H]([C@H]3C)C46OO5)OC3O[C@]4(C)CCC1C32OO4 (stereo partly specified)
IC50 (Plasmodium falciparum): 0.87 nM

C[C@@H]1CC[C@H]2[C@@H](C)C(CC(O)(CC3OC4O[C@]5(C)CC[C@H]6[C@H](C)CC[C@@H]([C@H]3C)C46OO5)c3ccc(C(=O)O)cc3)OC3O[C@]4(C)CCC1C32OO4 (stereo partly specified)
IC50 (Plasmodium falciparum): 2.1 nM

C[C@@H]1[C@H](OCc2ccc(C(=O)O)cc2)O[C@@H]2O[C@@]3(C)CC[C@@H]4[C@@H](C)CC[C@@H]1[C@]24OO3 (stereo in doubt) [ARTELINIC ACID]
ED50 (Mus musculus [5]): 11 mg/kg/day
ED90 (Mus musculus [5]): 25 mg/kg/day
ED50 (Mus musculus [6]): 5.6 mg/kg/day
ED90 (Mus musculus [6]): 43 mg/kg/day
Parasite suppression (Mus musculus [7]): 54.7%
Parasite suppression (Mus musculus [8]): 42.4%

C[C@@H]1CC[C@H]2[C@@H](C)C(=O)O[C@@H]3O[C@@]4(C)CC[C@@H]1[C@]32OO4 [ARTEMISININ]
IC50 (Plasmodium falciparum): 9 nM

C[C@H]1[C@H](OC(=O)CCC(=O)[O-])O[C@@H]2O[C@@]3(C)CC[C@H]4[C@H](C)CC[C@@H]1[C@@]24OO3.[Na+] [SODIUM ARESUNATE]
ED50 (Mus musculus [9]): 10 mg/kg/day
ED90 (Mus musculus [9]): 39 mg/kg/day
ED50 (Mus musculus [10]): 5.5 mg/kg/day
ED90 (Mus musculus [10]): 70 mg/kg/day
Parasite suppression (Mus musculus [11]): 52.8%
Parasite suppression (Mus musculus [12]): 50.9%

C[C@@H]1CC[C@H]2[C@@H](C)C(CC(O)(COC(=O)CCC(=O)O)CC3OC4O[C@]5(C)CC[C@H]6[C@H](C)CC[C@@H]([C@H]3C)C46OO5)OC3O[C@]4(C)CCC1C32OO4 (stereo partly specified) [TERTIARY ALCOHOL PRIMARY SUCCINATEESTER]
ED50 (Mus musculus [1]): 2.4 mg/kg/day
ED90 (Mus musculus [1]): 11 mg/kg/day
ED50 (Mus musculus [2]): 4.8 mg/kg/day
ED90 (Mus musculus [2]): 34 mg/kg/day
Parasite suppression (Mus musculus [3]): 83.4%
Parasite suppression (Mus musculus [4]): 55.4%
IC50 (Plasmodium falciparum): 3 nM
